MC4R antagonist: human MC4R antagonism in cAMP assay. P32245. MC4R-expressing cells, MTII-stimulated cAMP, LANCE TR-FRET. inhibition, % at 6.5 µM. 0.48% of 360,000 active. AID 540295;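 active = inhibition above its plate's cutoff, the mean of tested wells on that plate plus 3 SD, cut at about 29% in these data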;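 note: 0% = Melanotan II alone and 100% = Melanotan II plus saturating MCL0020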
Target sequence (P32245 whole entry, looked up): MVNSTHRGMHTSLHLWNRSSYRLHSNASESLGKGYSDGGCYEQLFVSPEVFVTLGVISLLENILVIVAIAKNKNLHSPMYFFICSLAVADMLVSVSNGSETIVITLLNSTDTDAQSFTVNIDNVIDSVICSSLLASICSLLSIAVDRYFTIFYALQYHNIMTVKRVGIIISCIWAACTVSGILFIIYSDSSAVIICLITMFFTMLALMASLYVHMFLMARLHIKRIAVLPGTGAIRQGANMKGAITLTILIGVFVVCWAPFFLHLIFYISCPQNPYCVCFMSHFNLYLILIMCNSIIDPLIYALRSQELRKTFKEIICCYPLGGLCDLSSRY
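system = U2OS cells with stable human MC4R expression | also added = Melanotan II challenge after compound preincubation | dosing = one concentration, 6.5 µM nominal | incubation = compound 30 min, challenge 1 h, detection 1 h | measured by = TR-FRET with Eu-cAMP and labeled anti-cAMP, 671 nm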
CFTR F508del cor: correctors of CFTR F508del function in bronchial epithelial cells; CFBE cells, YFP halide quenching; stimulated with forskolin plus potentiator P3; % fluorescence drop versus neutral controls; activity (quench increase), % at 7.58 µM; 0.36% of 350,000 active;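 active = mean added fluorescence quench of at least 8% versus neutral control, with both replicates also reaching 8%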;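 note: cells transiently co-express mutant CFTR-F508del with the halide-sensitive YFP; corrector assay measuring rescue of mutant channel to the surface after 24 h compound exposure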
SMARCA2 act: increases SMARCA2 function in MMTV reporter cells; MG213 cells, MMTV-luciferase reporter, dexamethasone, overnight; activation, % at 9.1 µM; 1% of 370,000 active; AID 652017; in the data active = activation above about 7.8%;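 note: 0% = vehicle wells and 100% = reference activator wells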
MC4R barr agon: human MC4R agonism via beta-arrestin; U2OS MC4R beta-arrestin complementation, luminescence; percent of melanotan II response, DMSO zero; 0.98% of 360,000 active; AID 540308; activation, % at 8.9 µM;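 active = activation above a per-plate cutoff, the mean activation of sample wells on that plate plus 3 SD, cut at about 8% in these data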
An asterisk follows results filed as active; . = not tested or not shown; ! = repeats disagree. Rows were chosen to be rich in hits. Some 2.1% of all compounds tested hit in one or more screens of this group.

SMILES	MC4R antagonist	CFTR F508del cor	SMARCA2 act	MC4R barr agon
COc1ccc(CNC(=O)c2nc(S(=O)(=O)Cc3ccccc3)ncc2Cl)cc1	13	4	-13	-3
O=C1c2[nH]nc(-c3ccccc3O)c2C(c2ccc(F)cc2)N1Cc1ccco1 (configuration not stated)	-1	.	-5	13*
COc1ccc(-c2cn[nH]c2-c2ccc(OCc3ccccc3)cc2O)cc1	6	0	-3	9.3*
Cn1c(CC(=O)NN)c(Sc2ccccc2)c2ccccc21	-3	12*	-4	1
C[C@@H]1CN([C@@H](C)CO)C(=O)c2cccc(NC(=O)C3CC3)c2O[C@@H]1CN(C)S(=O)(=O)c1cn(C)cn1	.	-3	.	.
Cn1cc(C(=O)N/N=C/c2ccc3c(c2)OCO3)c2ccccc21	7	9.1*	0	0
Cc1ccc2nc(N(CCCN(C)C)C(=O)COc3ccc(Cl)cc3)sc2c1	-5	-1	-2	8.8*
COC(=O)c1cc(=O)n(-c2ccccc2)c(=Nc2ccccc2)s1	11	-2	-1	3
Cc1ccccc1-c1ccc([C@H]2[C@@H](CO)N3CCCCN(C(=O)c4cccnc4)C[C@@H]23)cc1	.	0	.	.
N=C(N)SCc1cn(-c2ccccc2)nc1-c1ccc(Br)cc1	1	-3	-3	17*
O=C(C[C@@H]1CC[C@@H](NC(=O)Nc2ccc3c(c2)OCO3)[C@@H](CO)O1)NCc1ccc2c(c1)OCO2	.	-2	.	.
CC(C)c1ccc(OCC(O)CN2CCN(c3ccccc3)CC2)cc1 (configuration not stated)	-4	1	-3	8.9*!
Cc1ccc(-c2ccc3c(c2)O[C@H](CN(C)C(=O)Nc2ccc(C(F)(F)F)cc2)[C@H](C)CN([C@@H](C)CO)S3(=O)=O)cc1	.	8.6*	.	.
CN1CCN(C(=O)CCN2C(=O)/C(=C/c3ccccc3Cl)SC2=S)CC1	-9	0	7.9*	1
Cc1ccccc1OCc1nc(-c2ccc(NC(=O)c3ccc4c(c3)OCO4)cc2)no1	1	.	2	22*
O=C(NCCc1ccccc1)Nc1ccc2c(c1)OCO2	13	-2	7.8*	-3
CC12CC3(C)CC(C)(C1)CC(C(=O)NC(=S)N1CCOCC1)(C2)C3	7	-1	1	8.7*
C[C@@H]1CN([C@H](C)CO)C(=O)c2cc(NC(=O)CCN3CCOCC3)ccc2O[C@@H]1CN(C)Cc1ccc(C(=O)Nc2ccccc2N)cc1	.	1	.	.
CNCc1nc2ccccc2[nH]1	2	2	2	-1
COc1ccc(NC(=O)C2CCCN2C(=O)Nc2cccc(F)c2)cc1 (configuration not stated)	3	9.7*	2	1
CCCCN(C(=O)c1cc(-c2ccncc2)nc2ccccc12)c1c(N)n(CC(C)C)c(=O)[nH]c1=O	10	-1	7.9*	1
C[C@@H]1CN([C@@H](C)CO)C(=O)c2cc(NS(=O)(=O)c3cccs3)ccc2O[C@@H](C)CCCCO[C@H]1CN(C)S(=O)(=O)c1cn(C)cn1	.	1	.	.
Cc1noc(C)c1NC(=O)N(C)C[C@@H]1Oc2ccc(NC(=O)CCC(F)(F)F)cc2C(=O)N([C@H](C)CO)C[C@H]1C	.	-3	.	.
COc1ccc(-c2nc3ccc(C)cn3c2NCc2ccc3c(c2)OCO3)cc1	-1	.	5	-4
Cc1cc(C)c(C)c(OCCCCN2CCCCC2)c1	2	-1	7.9*	0
SMILES	MC4R antagonist	CFTR F508del cor	SMARCA2 act	MC4R barr agon
CCN[C@H]1CN(CCCOC)S(=O)(=O)c2sc(S(N)(=O)=O)cc21	-4	10*	2	0
CCOCCCn1c(SCC(=O)NCc2ccco2)nc2c(sc3ccccc32)c1=O	20	.	4	9.4*
COc1ccccc1N1CC(C(=O)Nc2ccc(S(=O)(=O)N3CCCC3)cc2)CC1=O (configuration not stated)	5	9.6*	-2	-1
C[C@H]1CN([C@@H](C)CO)C(=O)c2cccc(NC(=O)c3ccncc3)c2O[C@H]1CN(C)C(=O)Nc1cccc2ccccc12	.	-2	.	.
COc1cc(-c2cnc3c(NC=O)cc(-c4cccc(NC(C)=O)c4)cn23)cc(OC)c1OC	-65	.	3	-2
O=CNc1cc(-c2ccc(C(=O)NC3CC3)cc2)cn2c(-c3ccc(F)cc3)cnc12	7	4	2	3
Oc1ccc(N=Nc2c(O)ccc3ccccc23)cc1	-4	0	-1	-4
COc1ccc(OC)c(C2CC(c3ccccc3)=NN2C(=S)Nc2ccccc2)c1 (configuration not stated)	-5	11*	-2	-1
O=C(Nc1ccc(Br)cn1)c1cccc2ccccc12	-19	14*	5	0

Screening data from PubChem BioAssay.
